Screening data: PubChem, Broad Institute
This excerpt belongs to a sample that is enriched for hits.
GSK3beta inhib: blocks human GSK3beta kinase activity; P49841; activity score (negative = inhibition), % at 10 µM; hit rate 0.038% among 300,000; GST-GSK3beta kinase, ADP-Glo luminescence, 60 min; active compounds read low;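 active means more than half of replicate wells score below -50%, meaning over 50% inhibition versus plate controls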
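test system = GST-tagged human GSK3beta kinase, cell-free | reagent = 25 µM ATP with peptide substrate | dosing = one dose of 10 µM per compound | schedule = 60 min reaction, RT | detection = luminescent ADP-Glo measurement of ADP formed | control set = DMSO neutral wells and GW8510 at 20 µM as positive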
GSK3 alpha inh: human GSK-3 alpha kinase inhibition | P49840 | ADP-Glo luminescence, 60 min | inhibition, % at 10 µM | hit rate 0.1% among 320,000 | AID 2650;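 active means more than half of replicates show inhibition above 20%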;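 further: GST-tagged GSK-3 alpha with peptide substrate and 25 µM ATP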
Target sequence (P49840 whole entry, looked up): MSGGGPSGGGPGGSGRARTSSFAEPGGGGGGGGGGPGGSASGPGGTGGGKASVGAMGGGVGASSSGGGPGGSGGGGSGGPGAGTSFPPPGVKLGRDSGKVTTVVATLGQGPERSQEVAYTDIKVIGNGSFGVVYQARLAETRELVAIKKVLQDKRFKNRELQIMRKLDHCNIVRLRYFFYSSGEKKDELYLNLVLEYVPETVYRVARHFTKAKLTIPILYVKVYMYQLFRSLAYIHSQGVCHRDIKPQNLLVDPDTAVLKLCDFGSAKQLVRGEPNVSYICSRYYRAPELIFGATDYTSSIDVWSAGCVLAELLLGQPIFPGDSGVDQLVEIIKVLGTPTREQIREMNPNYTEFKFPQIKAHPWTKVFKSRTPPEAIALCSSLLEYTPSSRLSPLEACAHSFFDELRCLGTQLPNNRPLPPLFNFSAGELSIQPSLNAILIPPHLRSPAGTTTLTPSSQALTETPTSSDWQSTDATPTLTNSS
Dyrk1A ADPGlo: blocks rat Dyrk1A kinase activity | hit rate 0.43% among 310,000 | ADP-Glo luminescence, NFATc1 peptide | inhibition, % at 12.5 µM; in the data active means inhibition above about 50%
STK33 inh: blocks human STK33 kinase activity. hit rate 0.073% among 320,000. inhibition, % at 10 µM. AID 2661. purified STK33, MBP phosphorylation, ADP-Glo luminescence;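 active means inhibition at or above 25%, using the most active replicate where run in duplicate; inactive means inhibition below 25%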
Numbers stand for hits; n = inactive; x = not tested or not shown.

SMILES | GSK3beta inhib | GSK3 alpha inh | Dyrk1A ADPGlo | STK33 inh
COc1cc(/C=N/n2c(-c3ccccc3)n[nH]c2=S)ccc1O | n | n | n | 46
COCCCNc1nc(N)c([N+](=O)[O-])c(NCC2CCCO2)n1 (stereo unspecified) | n | 81 | n | n
COc1ccc(/C=C/c2nc3ccccc3n2C)cc1 | n | n | n | 50
COC(=O)C1=C(C)N(Cc2ccccc2)C(=NCc2cccc(C(F)(F)F)c2)N[C@H]1c1cccc(C(F)(F)F)c1 | x | n | n | n
Cc1n[nH]c(C)c1N=Nc1ccc(Br)cc1 | n | n | n | n
COCCCNc1nc(N)c([N+](=O)[O-])c(Nc2ccccc2OC)n1 | n | 74 | n | n
COc1ccc2nc(NC(=O)CSc3n[nH]c(N)n3)sc2c1 | n | 58 | n | n
CCc1ccc(CCC(=O)N2CCN(S(=O)(=O)c3sc(C(=O)O)c(C)c3C(=O)O)CC2)cc1 | x | x | n | x
CCOC(=O)c1cccc(NC(=O)CC2Oc3ccccc3NC2=O)c1 (stereo unspecified) | n | n | n | n
COc1ccc(C2=Nn3c(nnc3-c3ccco3)SC2)cc1 | n | n | n | n
COc1cc(/C=N/n2c(-c3ccccc3)n[nH]c2=S)cc(OC)c1O | n | n | n | n
Cc1ccc(S(=O)(=O)N(CC(O)CN2CCCC2)c2ccccc2)cc1 (stereo unspecified) | n | n | n | n
COc1cc(C2c3sc(=O)[nH]c3SC3C(=O)N(c4ccc(C)cc4)C(=O)C32)ccc1O (stereo unspecified) | n | n | n | 31
COc1ccc(Nc2nc(-c3ccccc3O)nc3ccccc23)cc1 | n | n | n | n
Cc1ccc(C(=O)N(C)CC(=O)Nc2ccc(N3CCOCC3)cc2)s1 | n | n | n | n
O=C1CC(c2ccc(F)cc2)Cc2nc(NCC3CCCO3)ncc21 (stereo unspecified) | n | n | n | n
Cc1ccc(C)c(NC(=S)N(C)CCO)c1 | n | n | n | n
COCCn1c(SCC(=O)Nc2ccc(Cl)cn2)nc2ccccc21 | -76 | n | n | n
Clc1cnc(N/N=C/c2cccs2)c(Cl)c1 | n | n | n | n
COC(=O)CSc1ccc2nnc(-c3ccc(F)cc3)n2n1 | -78 | 60 | n | n
CN1C(=O)C2C(c3ccc(N(C)C)cc3)=NN(Cc3ccccc3)C2C1=O (stereo unspecified) | n | n | x | n
COc1cc(S(=O)(=O)N2CC(=O)Nc3ccccc32)ccc1NC(C)=O | n | n | n | n
Fc1ccc(-c2cnc[nH]2)cc1 | n | n | n | 29
CC1=C(C(=O)OC(C)C)C(c2c[nH]c3ccccc23)n2ncnc2N1 (stereo unspecified) | n | 93 | n | n
O=C(Cn1cccn1)N1CCCC(N2CCN(Cc3ccc4c(c3)OCO4)CC2)C1 (stereo unspecified) | n | x | n | x
SMILES | GSK3beta inhib | GSK3 alpha inh | Dyrk1A ADPGlo | STK33 inh
Cc1cc(N2C(=O)c3ccc(C(=O)Nc4ccc(O)cc4C(=O)O)cc3C2=O)no1 | n | n | n | 32
Cc1cccc(NC(=O)CCNS(=O)(=O)c2ccc3[nH]c(=O)oc3c2)c1 | n | n | n | n
Cc1ccc(N(CC(O)CN2CCCCC2)S(=O)(=O)c2ccccc2)cc1 (stereo unspecified) | n | 94 | n | n
Cc1ccc2ncccc2c1 | x | n | x | n
O=C(O)Cc1ccc(N=Nc2c(O)c(C(=O)O)cc3ccccc23)cc1 | n | n | n | n
CN1C(=O)CC(C(=O)Nc2ccccc2F)SC1=Nc1ccc2c(c1)OCO2 (stereo unspecified) | n | n | n | n
Cn1c(C(=O)N2CCN(c3ccc([N+](=O)[O-])cc3)CC2)cc2c(=O)[nH]c3ccccc3c21 | n | x | n | x
N#CCCn1cc(/C=N/O)c(-c2cccc([N+](=O)[O-])c2)n1 | n | 64 | n | n
Cn1c(O)c(C2=c3ccccc3=NC2=O)[nH]c1=S | n | n | n | n
Cc1cc(C)n(CCC(=O)N=Nc2c(O)[nH]c3ccc(Br)cc23)n1 | n | 73 | n | n
CC1CN(C(=O)CCNC(=O)c2ccccc2Cl)CC(C)O1 (stereo unspecified) | n | n | n | n
O=S(=O)(c1cnc[nH]1)N1CCN(c2ccc(F)cc2)CC1 | n | n | n | n
CCCC1=C(C(=O)OCC)C(c2sccc2C)n2ncnc2N1 (stereo unspecified) | n | 78 | n | n
CCc1c(C)c(C#N)c2nc3ccccc3n2c1NCCOC | n | n | n | n
COc1ccc(-c2oc3ncnc(NCCCN(C)C)c3c2-c2ccc(OC)cc2)cc1 | n | n | n | 38
NC(=O)CNCCC(c1ccccc1)c1ccccc1 | x | n | n | n
